Test results from ChEMBL document CHEMBL1667761, “3-benzylamino-β-carboline derivatives induce apoptosis through G2/M arrest in human carcinoma cells HeLa S-3” (Eur J Med Chem, 2011).
The source made the active and inactive calls. No cut-off for these calls is given here.

Assays:
[1] = Antitumor activity against human HeLaS3 cells after 24 to 72 hrs by MTT assay; type: functional, cell-based, HeLa S3
How it was run: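 HeLa S-3 cells (MEM, 10% FBS, HEPES, NEAA, 2 mM L-glutamine, 5% CO2, 37 °C) seeded at 2 × 10⁴ cells/ml and cultured 3 h before exposure for 24–72 h at 37 °C. MTT (2 mg/ml) added for 4 h at 37 °C, formazan dissolved in DMSO, A540 read. Viability is expressed as % of control. IC50 is the concentration giving 50% growth inhibition, mean ± S.D. of four independent experiments run in triplicate.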

[2] = Cell cycle arrest in human HeLaS3 cells assessed as accumulation at S phase at 5 uM after 6 hrs by flow cytometry; type: functional, cell-based; conditions: HeLa S3
How it was run: (§1)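 HeLa S-3 cells exposed for 6, 12 or 24 h. Cells washed twice in ice-cold PBS, fixed in ice-cold 70% ethanol, and resuspended with 0.1 mg/ml RNase. Stained with […] PI and analysed by flow cytometry. Phase distribution (sub-G1, G1, S, G2/M) is reported as percentage of cells. Controls were untreated.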

[3] = Cell cycle arrest in human HeLaS3 cells assessed as accumulation at sub-G1 phase at 5 uM after 6 hrs by flow cytometry; type: functional, cell-based; conditions: HeLa S3; how it was run: as §1
[4] = Cell cycle arrest in human HeLaS3 cells assessed as accumulation at G1 phase at 1 uM after 24 hrs by flow cytometry; type: functional, cell-based; conditions: HeLa S3; how it was run: as §1
[5] = Cell cycle arrest in human HeLaS3 cells assessed as accumulation at G1 phase at 1 uM after 12 hrs by flow cytometry; type: functional, cell-based; conditions: HeLa S3; how it was run: as §1
[6] = Cell cycle arrest in human HeLaS3 cells assessed as accumulation at G2/M phase at 5 uM after 6 hrs by flow cytometry; type: functional, cell-based; conditions: HeLa S3; how it was run: as §1
[7] = Cell cycle arrest in human HeLaS3 cells assessed as accumulation at S phase at 5 uM after 24 hrs by flow cytometry; type: functional, cell-based; conditions: HeLa S3; how it was run: as §1
[8] = Cell cycle arrest in human HeLaS3 cells assessed as accumulation at G1 phase at 5 uM after 24 hrs by flow cytometry; type: functional, cell-based; conditions: HeLa S3; how it was run: as §1
[9] = Cell cycle arrest in human HeLaS3 cells assessed as accumulation at sub-G1 phase at 1 uM after 12 hrs by flow cytometry; type: functional, cell-based; conditions: HeLa S3; how it was run: as §1
[10] = Cell cycle arrest in human HeLaS3 cells assessed as accumulation at S phase at 5 uM after 12 hrs by flow cytometry; type: functional, cell-based; conditions: HeLa S3; how it was run: as §1
HeLa S3 [11] = test: Induction of apoptosis in human HeLaS3 cells assessed as cleaved caspase-3 at 5 times IC50 by Western blot method; type: functional, cell-based
How it was run: (§2)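 HeLa S-3 cells treated for 24 h at 5-fold the IC50, alongside non-treated controls. Cells lysed in RIPA buffer (pH 8.0) with protease inhibitors and the whole-cell extract separated by SDS-PAGE, then transferred to PVDF. Blots blocked in 5% skim milk/TTBS and probed with anti-cdc2, cdk2 or cleaved caspase-3 antibodies (1:1000). β-actin (1:5000) served as loading control. Detection by HRP secondary antibody and ECL.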

HeLa S3 [12] = test: Induction of apoptosis in human HeLaS3 cells assessed as DNA fragmentation after 24 hrs by agarose gel electrophoresis; type: functional, cell-based
How it was run: (§3)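 HeLa S-3 cells exposed for 12–48 h, then pellets lysed in 0.6% sarcosine, 20 mM Tris-HCl pH 7.4, 20 mM EDTA. Lysate treated with RNase A for 2 h at 50 °C, then proteinase K overnight at 50 °C. DNA extracted with phenol/chloroform, run on 2% agarose in TAE at 50 V, stained with ethidium bromide, and visualised under UV.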

[13] = Cell cycle arrest in human HeLaS3 cells assessed as accumulation at sub-G1 phase at 5 uM after 12 hrs by flow cytometry; type: functional, cell-based; conditions: HeLa S3; how it was run: as §1
[14] = Cell cycle arrest in human HeLaS3 cells assessed as accumulation at S phase at 1 uM after 24 hrs by flow cytometry; type: functional, cell-based; conditions: HeLa S3; how it was run: as §1
[15] = Cell cycle arrest in human HeLaS3 cells assessed as accumulation at G1 phase at 1 uM after 6 hrs by flow cytometry; type: functional, cell-based; conditions: HeLa S3; how it was run: as §1
[16] = Cell cycle arrest in human HeLaS3 cells assessed as accumulation at G2/M phase at 5 uM after 12 hrs by flow cytometry; type: functional, cell-based; conditions: HeLa S3; how it was run: as §1
[17] = Cell cycle arrest in human HeLaS3 cells assessed as accumulation at S phase at 1 uM after 6 hrs by flow cytometry; type: functional, cell-based; conditions: HeLa S3; how it was run: as §1
[18] = Cell cycle arrest in human HeLaS3 cells assessed as accumulation at G1 phase at 5 uM after 12 hrs by flow cytometry; type: functional, cell-based; conditions: HeLa S3; how it was run: as §1
HeLa S3 [19] = test: Induction of apoptosis in human HeLaS3 cells assessed as appearance of fragmented nuclei at 10 times IC50 after 48 hrs by Hoechst staining; type: functional, cell-based
How it was run: (§4)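 Stained with Hoechst 33342 (1 µg/ml) for 40 min at 37 °C. Nuclei were examined by confocal laser microscopy, and apoptosis was scored from chromatin condensation and fragmented nuclei.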

[20] = Cell cycle arrest in human HeLaS3 cells assessed as effect on cdk2 protein level at 5 times IC50 by Western blot method; type: functional, cell-based; conditions: HeLa S3; how it was run: as §2
[21] = Cell cycle arrest in human HeLaS3 cells assessed as accumulation at G2/M phase at 1 uM after 6 hrs by flow cytometry; type: functional, cell-based; conditions: HeLa S3; how it was run: as §1
[22] = Cell cycle arrest in human HeLaS3 cells assessed as accumulation at G2/M phase at 1 uM after 12 hrs by flow cytometry; type: functional, cell-based; conditions: HeLa S3; how it was run: as §1
[23] = Cell cycle arrest in human HeLaS3 cells assessed as increase in cdc2 protein level at 5 times IC50 by Western blot method; type: functional, cell-based; conditions: HeLa S3; how it was run: as §2
[24] = Cell cycle arrest in human HeLaS3 cells assessed as accumulation at sub-G1 phase at 1 uM after 24 hrs by flow cytometry; type: functional, cell-based; conditions: HeLa S3; how it was run: as §1
[25] = Cell cycle arrest in human HeLaS3 cells assessed as accumulation at sub-G1 phase at 1 uM after 6 hrs by flow cytometry; type: functional, cell-based; conditions: HeLa S3; how it was run: as §1
[26] = Cell cycle arrest in human HeLaS3 cells assessed as accumulation at G2/M phase at 5 uM after 24 hrs by flow cytometry; type: functional, cell-based; conditions: HeLa S3; how it was run: as §1
HeLa S3 [27] = test: Induction of apoptosis in human HeLaS3 cells assessed as appearance of fragmented nuclei at 5 times IC50 after 48 hrs by Hoechst staining; type: functional, cell-based; how it was run: as §4
[28] = Cell cycle arrest in human HeLaS3 cells assessed as accumulation at S phase at 1 uM after 12 hrs by flow cytometry; type: functional, cell-based; conditions: HeLa S3; how it was run: as §1
[29] = Cell cycle arrest in human HeLaS3 cells assessed as accumulation at G1 phase at 5 uM after 6 hrs by flow cytometry; type: functional, cell-based; conditions: HeLa S3; how it was run: as §1
[30] = Cell cycle arrest in human HeLaS3 cells assessed as accumulation at G2/M phase at 1 uM after 24 hrs by flow cytometry; type: functional, cell-based; conditions: HeLa S3; how it was run: as §1
[31] = Cell cycle arrest in human HeLaS3 cells assessed as accumulation at sub-G1 phase at 5 uM after 24 hrs by flow cytometry; type: functional, cell-based; conditions: HeLa S3; how it was run: as §1
HeLa S3 [32] = test: Induction of apoptosis in human HeLaS3 cells assessed as DNA fragmentation after 48 hrs by agarose gel electrophoresis; type: functional, cell-based; how it was run: as §3

| Compound | IC50 ([1]; Homo sapiens, HeLa S3) | Activity [2] | Activity [3] | Activity [4] | Activity [5] | Activity [6] | Activity [7] | Activity [8] | Activity [9] | Activity [10] | Activity (HeLa S3 [11]) | Activity (HeLa S3 [12]) | Activity [13] | Activity [14] | Activity [15] | Activity [16] | Activity [17] | Activity [18] | Activity (HeLa S3 [19]) | Activity [20] | other results |
| --- | --- | --- | --- | --- | --- | --- | --- | --- | --- | --- | --- | --- | --- | --- | --- | --- | --- | --- | --- | --- | --- |
| CC(C)(C)CNc1cc2c(cn1)[nH]c1ccccc12 | 17 µM |  |  |  |  |  |  |  |  |  |  |  |  |  |  |  |  |  |  |  |  |
| c1ccc2c(c1)[nH]c1cnccc12 [NORHARMANE] | > 100 µM |  |  |  |  |  |  |  |  |  |  |  |  |  |  |  |  |  |  |  |  |
| C[n+]1cc2[nH]c3ccccc3c2cc1NCc1ccccc1 [listing 1 of 3 here] |  |  |  |  |  |  |  |  |  |  |  |  |  |  |  |  |  |  |  |  | IC50 ([1]; hela s3): 0.54 µM |
| c1ccc(CNc2cc3c(cn2)[nH]c2ccccc23)cc1 | 0.12 µM | 12.2% | 3.3% | 1.1% | 2.9% | 47.3% | 3.9% | 4.9% | 3.7% | 12.5% | Active | Active | 3% | 2.6% | 31.5% | 68.1% | 19% | 13.8% | Active | inactive | Activity [21]: 46.1%; Activity [22]: 84.3%; Activity [23]: Active; Activity [24]: 3.7%; Activity [25]: 3.8%; Activity [26]: 80.5%; Activity (HeLa S3 [27]): Active; Activity [28]: 9.4%; Activity [29]: 34%; Activity [30]: 92.2%; Activity [31]: 8.3% |
| CC(C)(C)OC(=O)NCCOc1ccc(CNc2cc3c(cn2)[nH]c2ccccc23)cc1 | 42 µM |  |  |  |  |  |  |  |  |  |  |  |  |  |  |  |  |  |  |  |  |
| COC(=O)c1ccc(CNc2cc3c(cn2)[nH]c2ccccc23)cc1 | 45 µM |  |  |  |  |  |  |  |  |  |  |  |  |  |  |  |  |  |  |  |  |
| C[n+]1cc2[nH]c3ccccc3c2cc1NCc1ccccc1 [listing 2 of 3 here] |  | 13.8% | 2.8% | 38.4% | 7.8% | 50.5% | 3.6% | 4.4% | 10.3% | 10% | Active | inactive | 3.2% | 13.6% | 31.5% | 78.5% | 21.9% | 6.1% | Active | inactive | Activity [21]: 46.1%; Activity [22]: 73.5%; Activity [23]: Active; Activity [24]: 34.6%; Activity [25]: 4.7%; Activity [26]: 82.3%; Activity (HeLa S3 [27]): Active; Activity [28]: 8.7%; Activity [29]: 29.7%; Activity (HeLa S3 [32]): Active; Activity [30]: 13.8%; Activity [31]: 6.9% |
| Oc1cccc(CNc2cc3c(cn2)[nH]c2ccccc23)c1 | 0.92 µM | 14.1% | 3.5% | 58.5% | 48.8% | 52.9% | 6.8% | 15.8% | 9.5% | 8.9% | Active | Active | 5.9% | 17.4% | 36.2% | 76.7% | 20% | 7.2% | Active | inactive | Activity [21]: 36.3%; Activity [22]: 31.3%; Activity [23]: Active; Activity [24]: 7.5%; Activity [25]: 8.2%; Activity [26]: 53.3%; Activity (HeLa S3 [27]): Active; Activity [28]: 10.7%; Activity [29]: 27.3%; Activity [30]: 17.1%; Activity [31]: 21.3% |
| C[n+]1cc2[nH]c3ccccc3c2cc1NCc1ccccc1 [listing 3 of 3 here] |  |  |  |  |  |  |  |  |  |  |  |  |  |  |  |  |  |  |  |  | IC50 ([1]; hela s3): 9.9 µM |
